# CHOP inh: CHOP inhibition in unfolded protein response. actives 3.8% (n = 220,000). inhibition, % at 10 µM. AID 2732. CHO-K1 CHOP-promoter luciferase, tunicamycin-induced, 15-18 h;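 active means compounds that reduced the stress-induced luciferase reporter signal by more than about 70% of percent inhibition, limit read from the data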;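 further: 0% = tunicamycin plus vehicle and 100% = wells without tunicamycin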
# FXN GAA850 act: activators of GAA850 frataxin (FXN) promoter. HEK293 lucGAA850 FXN promoter luciferase reporter, 24 h; percent of 10 µM SAHA response. activation, % at 6 µM. actives 0.56% (n = 360,000). AID 540364;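 active means activation above the average of all compounds screened plus 3 SD, cutoff fixed separately per campaign, cut at about 7.5% in these data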;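 further: 0% = DMSO wells and 100% = 10 µM SAHA wells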
# XBP1 UPR activ: adaptive UPR (XBP1) activation | CHO-XBP1 luciferase reporter, IRE1-XBP1 UPR activation, luminescence; percent of tunicamycin response, DMSO as zero | activation, % at 20 µM | actives 0.33% (n = 330,000);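 active means versus positive control, 20 µM dose yields 30% or more activation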;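 further: 100% = tunicamycin at 10 µg/mL and 0% = DMSO only wells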
#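 Signal: luciferase luminescence; Assay system: CHO-XBP1 luciferase reporter cells; Amount: one thousand reporter cells per well; Dosing: 20 µM single concentration, DMSO 1%; Benchmarks: high control tunicamycin 10 µg/mL final, low control DMSO vehicle only; Schedule: 6 h compound exposure at 37 °C, 5% CO2; Evaluation: percent activation relative to tunicamycin reference.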
# CHOP UPR activ: activators of apoptotic arm of unfolded protein response (CHOP) | AID 449763 | activation, % at 10 µM | CHO-CHOP luciferase reporter, UPR activation, luminescence; percent of tunicamycin response over DMSO baseline | actives 0.34% (n = 330,000);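 active means at 10 µM dose, activation of 40% or more, normalized to positive control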;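 further: 100% = tunicamycin at 10 µg/mL and 0% = DMSO alone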
#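 System: CHO CHOP reporter cells. Amount: 500 cells per well. Buffer or medium: F12 medium, 10% FBS. Compound dosing: one dose, 10 µM in 0.5% DMSO. Incubation: 6 h compound exposure at 37 °C after overnight seeding. Technique: Steady-Glo luciferase luminescence. Benchmarks: tunicamycin and DMSO controls.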
# Starred values were filed as active, the others as inactive; / = no result given; ! = a repeat was not active. Many of the other results were omitted from the sample, so hits are more common in it than they were.
SMILES,CHOP inh,FXN GAA850 act,XBP1 UPR activ,CHOP UPR activ
N#Cc1c(-c2ccccc2)cc(-c2ccc(O)cc2)nc1N,/,2,9,3
C[C@@H]1CN([C@@H](C)CO)C(=O)CCCn2cc(nn2)CO[C@H]1CN(C)C(=O)Oc1ccccc1,/,1,/,/
CCc1ccc(NC(=O)c2ccc(F)c(S(=O)(=O)NCC3COc4ccccc4O3)c2)cc1 (centres undefined),78*,-2,2,3
CCn1c(SCC(=O)Nc2cc(C)on2)nc2sc3c(c2c1=O)CCCC3,107*,5,-3,-1
Cc1ccccc1-c1csc(C(O)c2ccccc2)n1 (centres undefined),/,1,/,/
Nc1nc(N)nc(-c2ccccc2O)n1,28,7,1,0
CCOC(=O)c1sc2nc(C)c3c(c2c1N)CC(C)(C)OC3,31,-1,1,-1
O=S(=O)(Nc1ccc(N=Nc2ccc(O)c3ccccc23)cc1)c1ccccc1,89*,3,4,2
Cc1cc(C)c(C#N)c(N2CCN(CCOc3ccc(Cl)cc3)CC2)n1,75*,2,-3,-2
O=C(NNC1=Nc2cccc3cccc1c23)c1ccccc1Br,90*,3,2,0
COc1ccc(NC(=O)c2ccc(NC(=O)c3cccs3)cc2)cc1,/,1,7,1
COc1ccc2c(c1)C(c1cccs1)=NNC(c1ccncc1)=N2,21,9.4*,-1,0
CC1(C)C[C@H](O)[C@]2(CO)CC[C@]3(C)C(=CCC4[C@@]5(C)CC[C@H](O)C(C)(C)C5CC[C@]43C)[C@@H]2C1 (some centres undefined),/,-2,16,0
COc1cc(C=C(C#N)c2ccc([N+](=O)[O-])cc2)ccc1O,/,1,/,/
COC(=O)c1ccc(OC(=O)CS(=O)c2ccccc2[N+](=O)[O-])cc1 (centres undefined),9,1,-3,-1
COC(=O)c1ccc(-n2ccnc2)cc1,21,3,2,-3
Cc1ccc(NC(=O)c2cc(-c3cccc(O)c3)on2)cc1C,86*,3,6,3
C=CCN(C(=O)CSC1=NC(=O)CN1C(C)=O)c1nc(C)c(-c2ccccc2)s1,95*,7,7,3
Cc1ccc(C(=O)Nc2cc3ccccc3oc2=O)cc1,104*,-12,-7,-8
O=C(O)c1cccc(COc2ccc3c(c2)CCC3)c1,93*,3,-8,-11
COc1cc(CNc2ccc3[nH]c(=O)[nH]c3c2)ccc1OCc1ccccc1C,/,2,-2,18
COc1ccc(-c2oc3ccccc3c(=O)c2OC(=O)c2ccc(C)cc2)cc1,-16,0,3,-2
CC1=N/C(=C\c2ccc(OC(C)C)cc2)C(=O)N1c1ccc(C(=O)O)cc1,-19,2,6,-1
CCOC(=O)C(NC(=O)Nc1ccccc1)(OCC)C(F)(F)F (centres undefined),-1,1,-3,-1
Cc1ccc(NC(=O)NCC2CCN(Cc3cccc(Cl)c3)CC2)cc1Cl,89*,1,-3,2
SMILES,CHOP inh,FXN GAA850 act,XBP1 UPR activ,CHOP UPR activ
CNc1n[nH]c(-c2ccccc2)n1,/,0,/,/
Cc1cccc(-n2c(N)c(-c3nc4ccccc4n3C)c3nc4ccccc4nc32)c1,49,-4,0,1
Cc1ccc(C)c(NC(=S)NC(NC(=O)OCc2ccccc2)C(Cl)(Cl)Cl)c1 (centres undefined),92*,2,-2,4
CC1(C(=O)NCc2cccs2)Cc2c(-c3cccc(C(F)(F)F)c3)ccnc2O1 (centres undefined),/,-5,/,/
C=C(C)c1cccc(C(C)(C)NC(=O)N(Cc2ccccc2)Cc2ccco2)c1,83*,1,9,-3
Cc1oc(C)c2c(=O)ccc3c(c12)OC(N)=C(C#N)C3c1ccccc1Cl (centres undefined),81*,1,-2,0
CC1/C(=N/O)CC(c2ccccc2)NC1c1ccccc1 (centres undefined),47,0,-4,6
CCc1nc2ccc(C(=O)NCc3cccs3)cn2c1N(CC)Cc1cccc(Br)c1,/,-4,/,/
COc1ccc(NC(=O)CCS(=O)(=O)c2cccc3nonc23)cc1Cl,/,0,-1,1
COc1ccc(-c2ccc(-c3noc(-c4ccccc4F)n3)c(OC)n2)cc1,74*,1,/,/
O=C(/C=C\c1ccccc1)Nc1ccc(NC(=O)c2ccco2)cc1,95*,2,-2,0
COc1ccc(CCNC(=O)c2cc(C(=O)c3cc(Cl)ccc3O)cn(CCc3ccc(OC)cc3)c2=O)cc1,7,1,3,20
COCCNc1nc(Oc2cncc(Cl)c2)c2sccc2n1,/,2,/,/
Nc1ccccc1Nc1cc(-c2cccc(Cl)c2)nn1-c1ccccc1,86*,2,-1,4
COc1ccc(C(O)c2ncc(-c3ccccc3C)[nH]2)cc1F (centres undefined),/,0,/,/
CC(C)NC(=O)NC(=O)COC(=O)c1ccc(OC(F)(F)F)cc1,84*,1,-3,-2
CCCCN(CCCC)C1=Nc2ccccc2N/C1=C(/C#N)C(=O)OCC,72*,2,-4,-1
CC(C)OP(=O)(c1ccc(N(C)C)cc1)C(O)c1ccccc1 (centres undefined),7,2,-2,0
CC(=O)OC1COC(OC2C(O)C(C)OC(OC3C(OC4CCC5(C)C(CCC6(C)C5CC=C5C7CC(C)(C)CCC7(C(=O)O)CCC56C)C4(C)CO)OCC(O)C3O)C2O)C(O)C1OC(C)=O (centres undefined),92*,/,0,2
CCOC(=O)c1nnn(-c2nonc2N)c1CN(C)Cc1ccccc1,81*,-1,-2,0
Cc1ccc(C(=O)C(C)N(C(=O)c2ccc(Cl)cc2Cl)N2C(=O)CCCC2=O)cc1 (centres undefined),17,0,-5,2
COC(=O)[C@@]1(Cc2ccc(OC)cc2)[C@@H]2C(=CC(=O)[C@H]2CC(=O)C(=O)N(C)C)CN1C(=O)c1ccccc1,22,/,-3,-1
Cc1cc(C)cc(OCc2ccc(C(=O)O)o2)c1,48,0,1,-2
C[C@]12c3[nH]c4ccc(Cl)cc4c3CCN1C(=O)[C@@H](CC(=O)NCc1cccc(C(F)(F)F)c1)C[C@@H]2C(=O)N1CCOCC1,/,-9,6,6
O=C(CN1C(=O)/C(=C\c2ccc(F)cc2)Oc2ccccc21)N1CCN(c2ccccn2)CC1,90*,0,19,6
SMILES,CHOP inh,FXN GAA850 act,XBP1 UPR activ,CHOP UPR activ
CC1(C(=O)NS(=O)(=O)c2cccc(C#N)c2)CCN1C(=O)Cc1ccc(Cl)cc1Cl (centres undefined),/,1,/,/
CCc1cccc2c(C(=O)COC(=O)c3ccc(O)cc3)c[nH]c12,87*,5,0,5
O=C(Nc1cccc(Cl)c1)Nc1nnc(-c2ccncc2)s1,92*,-6,-1,3
Cc1c(CC(=O)NCC(=O)NCC(=O)N[C@@H](Cc2ccccc2)C(=O)O)c(=O)oc2c(C)c(O)ccc12,/,-3,/,/
CC(=O)c1cccc2c1OC(C)C(=O)N2Cc1ccc(Cl)cc1 (centres undefined),/,0,/,/
Cc1ccc(S(=O)(=O)n2nc(C)c(Br)c2C)c(C)c1C,89*,-1,-1,-1
Cc1ccc(C)c(NC(=O)c2ccccc2NS(=O)(=O)c2cc([N+](=O)[O-])ccc2C)c1,74*,-9,8,8
Cc1ccc(NC(=O)Cn2c(O)c(N=NC(N)=S)c3ccccc32)cc1,/,1,60*,17
CCC(=O)N(c1nnc(SCC(=O)Nc2sccc2C(N)=O)s1)C1CC1,/,2,/,/
O=S(=O)(c1ccc(-c2csc(Nc3ccc(F)cc3)n2)cc1)N1CCCC1,90*,-3,6,1
O=C(CSc1nnc(Cc2ccccc2)n1Cc1ccco1)NC12CC3CC(CC(C3)C1)C2,72*,0,0,0
